In PMC7161550 (British Journal of Pharmacology, 2020):
Several values for one entry are separate records, joined by “and”; a condition that tells them apart may be missing. Equal entries are not always repeated. Entries after “also recorded” stand apart in the source; their conditions may differ. Where two headings read alike, the source gives them in different places.

Key:
[1] = target: T1, rat brain fatty acid amide hydrolase (Rattus norvegicus, UniProt P97612); assay: FAAH progression curves, kinetic constants k obs and k inact/K I; assay type: biochemical; conditions: inhibition of rat brain FAAH, 37°C
T1 sequence (P97612 1-579): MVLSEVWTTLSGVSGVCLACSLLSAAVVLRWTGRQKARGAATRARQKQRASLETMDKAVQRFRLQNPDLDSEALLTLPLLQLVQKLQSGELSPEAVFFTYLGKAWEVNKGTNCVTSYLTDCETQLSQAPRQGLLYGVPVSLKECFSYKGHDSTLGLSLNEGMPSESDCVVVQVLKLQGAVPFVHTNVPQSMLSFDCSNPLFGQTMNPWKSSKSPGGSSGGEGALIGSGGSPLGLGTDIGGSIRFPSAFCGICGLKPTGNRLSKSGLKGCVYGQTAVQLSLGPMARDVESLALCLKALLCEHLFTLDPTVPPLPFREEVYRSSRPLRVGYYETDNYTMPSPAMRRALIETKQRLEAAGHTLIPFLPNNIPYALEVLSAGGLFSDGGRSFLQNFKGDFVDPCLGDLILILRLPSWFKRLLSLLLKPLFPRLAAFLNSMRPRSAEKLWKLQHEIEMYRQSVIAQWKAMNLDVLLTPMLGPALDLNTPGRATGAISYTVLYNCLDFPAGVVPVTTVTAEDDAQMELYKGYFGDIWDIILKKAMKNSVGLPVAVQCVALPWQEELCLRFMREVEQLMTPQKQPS

[2] = target: T2, human recombinant fatty acid amide hydrolase (FAAH) (Homo sapiens, UniProt O00519); assay: FAAH activity in intact COS‐hFAAH cells; assay type: cell-based
T2 sequence (O00519 1-579): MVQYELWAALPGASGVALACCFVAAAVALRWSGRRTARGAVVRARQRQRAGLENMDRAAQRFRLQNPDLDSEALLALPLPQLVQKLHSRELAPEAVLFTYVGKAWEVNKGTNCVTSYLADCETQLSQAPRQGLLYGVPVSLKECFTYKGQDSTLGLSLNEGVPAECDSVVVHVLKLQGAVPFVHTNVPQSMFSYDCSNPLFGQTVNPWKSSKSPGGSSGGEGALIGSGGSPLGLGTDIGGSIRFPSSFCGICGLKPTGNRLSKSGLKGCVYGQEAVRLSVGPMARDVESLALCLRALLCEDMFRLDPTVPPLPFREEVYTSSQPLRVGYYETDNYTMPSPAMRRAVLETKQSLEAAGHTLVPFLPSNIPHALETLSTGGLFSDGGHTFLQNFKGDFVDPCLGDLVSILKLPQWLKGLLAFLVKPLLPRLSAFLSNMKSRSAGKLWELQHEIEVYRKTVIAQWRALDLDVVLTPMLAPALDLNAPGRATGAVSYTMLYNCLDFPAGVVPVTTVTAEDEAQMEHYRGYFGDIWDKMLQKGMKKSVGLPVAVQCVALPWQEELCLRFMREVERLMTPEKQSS

COS‐hFAAH cells = assay: Quantification of compounds in COS‐hFAAH supernatant, cell lysates and medium; assay type: in vitro ADME; conditions: 1, 3 and 24 hr
[3] = target: T3, mouse brain fatty acid amide hydrolase (FAAH) (Mus musculus, UniProt O08914); assay: Ex vivo FAAH activity in mouse brain after oral administration; conditions: for ED50 [95% CI] Brain: 8 hr after oral administration
T3 sequence (O08914 1-579): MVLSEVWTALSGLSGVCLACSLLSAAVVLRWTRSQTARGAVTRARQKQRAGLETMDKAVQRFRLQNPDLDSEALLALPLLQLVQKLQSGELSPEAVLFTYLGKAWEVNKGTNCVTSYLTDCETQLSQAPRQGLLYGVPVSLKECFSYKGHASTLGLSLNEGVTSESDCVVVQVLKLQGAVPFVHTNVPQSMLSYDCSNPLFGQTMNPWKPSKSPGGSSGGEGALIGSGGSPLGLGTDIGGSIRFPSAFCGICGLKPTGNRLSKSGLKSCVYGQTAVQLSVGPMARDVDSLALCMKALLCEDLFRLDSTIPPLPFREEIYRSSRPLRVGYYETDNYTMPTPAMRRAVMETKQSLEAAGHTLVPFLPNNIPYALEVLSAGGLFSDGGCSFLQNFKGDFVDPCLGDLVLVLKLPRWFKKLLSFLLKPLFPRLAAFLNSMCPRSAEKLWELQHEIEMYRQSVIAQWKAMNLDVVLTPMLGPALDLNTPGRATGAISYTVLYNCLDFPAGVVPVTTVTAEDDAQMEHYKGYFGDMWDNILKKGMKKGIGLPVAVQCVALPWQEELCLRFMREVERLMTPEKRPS
Method in brief: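 Liver and half-brain were collected into FAAH membrane buffer (3 mM MgCl2, 1 mM EDTA, 50 mM Tris HCl, pH 7.4) and stored at −20°C. Homogenates (15 μg protein brain, 5 μg liver) were pre-incubated 15 min at 37°C. AEA + 3H‑AEA + BSA was added for 10 min (brain) or 7 min (liver), then charcoal. Scintillation counting gave % remaining activity versus controls after blank subtraction.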

[4] = Plasma and brain levels of BIA 10‐2474 and PF‐04457845 in mice; assay type: in vivo; conditions: mouse; for Tmax / half-life / AUC(0-t) / Cmax: po
[5] = system: 229 assays for receptors, enzymes, transporters, ion channels, hormones, growth factors and inflammatory mediators; assay type: binding; conditions: 10 and 50 μM
[6] = target: T4, fatty acid amide hydrolase (Rattus norvegicus, UniProt P97612); assay: Gel‐based competitive ABPP in vitro, TAMRA‐FP probe, rat brain fractions; assay type: biochemical; conditions: 1 hr
T4 sequence (P97612 1-579): T1 sequence (P97612 1-579)
Method in brief: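 Rat brain membrane and soluble protein extracts (200 μg) were incubated 1 hr at room temperature with test compound at 1 nM–100 μM, DMSO vehicle or PMSF 3 mM. Active serine hydrolases were then labelled with TAMRA‑FP probe (2 μM final) for 1 hr at room temperature. Bands were visualized by in-gel fluorescence.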

[7] = brain (without cerebellum), 0.3 mg/kg

SMILES: CN(C(=O)n1cnc(-c2ccc[n+]([O-])c2)c1)C1CCCCC1 [BIA 10‐2474, 3‐(1‐(cyclohexyl (methyl)carbamoyl)‐1H‐imidazol‐4‐yl)pyridine 1‐oxide]
- k inact/K I [1]: 1,243 M·s^−1
- fold less potent than PF‐04457845 in inhibiting human FAAH in situ [2]: 10 fold
- IC50 ([2]; IC50 [95% CI], incubation 1 hr): 74.4 nM
- IC50 ([2]; IC50 [95% CI], incubation 3 hr): 42.5 nM
- IC50 ([2]; IC50 [95% CI], incubation 24 hr): 18 nM
- IC50 ([2]; IC50 values over all incubation times, intact cells expressing human FAAH): 18 to 74 nM
- detection in cell lysates (COS‐hFAAH cells): undetectable
- stability in cellular media over time (COS‐hFAAH cells): stable
- ED50 [95% CI] Brain ([3]; 480 min): 13.5 μg·kg^−1 and 13.5 [10.2, 17.7] μg·kg^−1
- inhibition at 0.1 mg/kg ([3]; po, read-out: maximal inhibition of brain FAAH): 91.4%
- Brain AUClast ([4]; 0.1 mg·kg^−1 p.o.): 11.3 ng·h/g
- Brain C max ([4]; 0.1 mg·kg^−1 p.o.): 5.3 ng/g
- maximum level in brain ([4]; 0.1 mg·kg^−1 p.o., equivalent of 5.3 ng·g^−1): 18 nM
- maximum level in plasma ([4]; 0.1 mg·kg^−1 p.o., equivalent of 33.0 ng·ml^−1): 109 nM
- Brain AUClast ([4]; 0.3 mg·kg^−1 p.o.): 60.8 ng·h/g
- Brain C max ([4]; 0.3 mg·kg^−1 p.o.): 21.6 ng/g
- Tmax ([4]; brain (without cerebellum), 0.1 mg/kg): 1 h
- Tmax [4, 7]: 1 h
- half-life [4, 7]: 1.75 h
- AUC(0-t) ([4]; plasma, 0.1 mg/kg): 110 ng·h/mL
- Cmax ([4]; plasma, 0.1 mg/kg): 33 ng/mL
- Tmax ([4]; plasma, 0.1 mg/kg): 1 h
- half-life ([4]; plasma, 0.1 mg/kg): 2.2 h
- AUC(0-t) ([4]; plasma, 0.3 mg/kg): 338 ng·h/mL
- Cmax ([4]; plasma, 0.3 mg/kg): 104 ng/mL
- Tmax ([4]; plasma, 0.3 mg/kg): 1 h
- half-life ([4]; plasma, 0.3 mg/kg): 1.9 h
- off‐target activity at the sites studied [5]: no significant activity
- concentration that completely inhibited the band corresponding to the MW of FAAH [6]: 100 µM

SMILES: O=C(Nc1cccnn1)N1CCC(=Cc2cccc(Oc3ccc(C(F)(F)F)cn3)c2)CC1 [PF‐04457845]
- k inact/K I [1]: 167,333 M·s^−1
- IC50 ([2]; read-out: IC50 [95% CI], incubation 1 hr): 4.3 nM
- IC50 ([2]; read-out: IC50 [95% CI], incubation 3 hr): 3.4 nM
- detection in cell lysates (COS‐hFAAH cells): detected
- stability in cellular media over time (COS‐hFAAH cells): not stable
- brain FAAH activity, % of control levels ([3]; 0.1 mg·kg^−1 p.o., 48 hr): 43.8%
- inhibition of cerebral FAAH, mean values ([3]; 0.1 mg·kg^−1 p.o., over 24 hr): above 88.7%
- ED50 [95% CI] Brain [3]: 4.3 [1.8, 9.9] μg·kg^−1
- Plasma AUClast ([4]; 0.03 mg·kg^−1 p.o.): 4.3 ng·h/mL
- Plasma C max ([4]; 0.03 mg·kg^−1 p.o.): 1.3 ng/mL
- Plasma t max ([4]; 0.03 mg·kg^−1 p.o.): 2 h
- detection in the brain ([4]; 0.03 mg·kg^−1 p.o.): not detectable
- Brain AUClast ([4]; 0.1 mg·kg^−1 p.o.): 22.9 ng·h/g
- Brain C max ([4]; 0.1 mg·kg^−1 p.o.): 3.7 ng/g
- Brain t max ([4]; 0.1 mg·kg^−1 p.o.): 2 h
- Plasma AUClast ([4]; 0.1 mg·kg^−1 p.o.): 238.3 ng·h/mL
- Plasma C max ([4]; 0.1 mg·kg^−1 p.o.): 38.3 ng/mL
- Plasma t max ([4]; 0.1 mg·kg^−1 p.o.): 2 h
- brain levels, fold lower than in plasma ([4]; 0.1 mg·kg^−1 p.o.): approximately 10 fold
- off‐target activity at the sites studied [5]: active at a number of sites; also recorded: significant activity at several receptors, transporters and ion channels
- concentration that completely inhibited the band corresponding to the MW of FAAH [6]: 0.1 µM
